From ChEMBL document CHEMBL4038305, “Benzoxaborole Antimalarial Agents. Part 5. Lead Optimization of Novel Amide Pyrazinyloxy Benzoxaboroles and Identification of a Preclinical Candidate” (J Med Chem, 2017)

Legend:
[1] = tested on: Plasmodium berghei; experiment: Antimalarial activity against Plasmodium berghei infected in Swiss Webster mouse assessed as mouse survival rate at 11 mg/kg administered once daily via oral gavage for 4 consecutive days beginning 1 hr after infection measured on day 7 post infection relative to control; format: functional
How it was run: (§1)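 P. berghei-infected erythrocytes taken from a previously infected mouse were injected intraperitoneally. Oral dosing, once daily for 4 consecutive days, began 1 h after infection, in polyethylene glycol 300/propylene glycol/water (55/25/20 by weight). Chloroquine at 30 mg/kg was the positive control, with a vehicle-only group. Percent survival was recorded daily from day 4 to day 20.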

[2] = tested on: Plasmodium berghei; experiment: Antimalarial activity against Plasmodium berghei infected in Swiss Webster mouse assessed as mouse survival rate at 11 mg/kg administered once daily via oral gavage for 4 consecutive days beginning 1 hr after infection measured on day 5 post infection relative to control; format: functional; how it was run: as §1
[3] = tested on: Plasmodium berghei; experiment: Antimalarial activity against Plasmodium berghei infected in Swiss Webster mouse assessed as mouse survival rate at 100 mg/kg administered once daily via oral gavage for 4 consecutive days beginning 1 hr after infection measured on day 12 post infection relative to control; format: functional
How it was run: (§2)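 Mice given an intraperitoneal injection of P. berghei-infected erythrocytes taken from a previously infected animal. Oral dosing once daily for 4 consecutive days, starting 1 h after infection. Vehicle: polyethylene glycol 300/propylene glycol/water (weight ratio 55/25/20). Percent survival recorded daily from day 4 to day 20. Chloroquine 30 mg/kg and vehicle-only groups served as controls.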

[4] = tested on: Plasmodium berghei; experiment: Antimalarial activity against Plasmodium berghei infected in Swiss Webster mouse assessed as mouse survival rate at 3.7 mg/kg administered once daily via oral gavage for 4 consecutive days beginning 1 hr after infection measured on day 6 post infection relative to control; format: functional; how it was run: as §1
[5] = tested on: Plasmodium berghei; experiment: Antimalarial activity against Plasmodium berghei infected in Swiss Webster mouse assessed as mouse survival rate at 0.4 mg/kg administered once daily via oral gavage for 4 consecutive days beginning 1 hr after infection measured on day 6 post infection relative to control; format: functional; how it was run: as §2
[6] = tested on: Plasmodium berghei; experiment: Antimalarial activity against Plasmodium berghei infected in Swiss Webster mouse assessed as mouse survival rate at 33 mg/kg administered once daily via oral gavage for 4 consecutive days beginning 1 hr after infection measured on day 7 post infection relative to control; format: functional; how it was run: as §1
[7] = tested on: Plasmodium berghei; experiment: Antimalarial activity against Plasmodium berghei infected in Swiss Webster mouse assessed as mouse survival rate at 200 mg/kg administered once daily via oral gavage for 4 consecutive days beginning 1 hr after infection measured on day 9 post infection relative to control; format: functional; how it was run: as §1
[8] = tested on: Plasmodium berghei; experiment: Antimalarial activity against Plasmodium berghei infected in Swiss Webster mouse assessed as mouse survival rate at 0.1 mg/kg administered once daily via oral gavage for 4 consecutive days beginning 1 hr after infection measured on day 5 post infection relative to control; format: functional; how it was run: as §2
[9] = tested on: Plasmodium berghei; experiment: Antimalarial activity against Plasmodium berghei infected in Swiss Webster mouse assessed as mouse survival rate at 33 mg/kg administered once daily via oral gavage for 4 consecutive days beginning 1 hr after infection measured on day 5 post infection relative to control; format: functional; how it was run: as §1
[10] = tested on: Plasmodium berghei; experiment: Antimalarial activity against Plasmodium berghei infected in Swiss Webster mouse assessed as mouse survival rate at 11 mg/kg administered once daily via oral gavage for 4 consecutive days beginning 1 hr after infection measured on day 4 post infection relative to control; format: functional; how it was run: as §1
[11] = tested on: Plasmodium berghei; experiment: Antimalarial activity against Plasmodium berghei infected in Swiss Webster mouse assessed as mouse survival rate at 33 mg/kg administered once daily via oral gavage for 4 consecutive days beginning 1 hr after infection measured on day 10 post infection relative to control; format: functional; how it was run: as §1
[12] = tested on: Plasmodium berghei; experiment: Antimalarial activity against Plasmodium berghei infected in Swiss Webster mouse assessed as mouse survival rate at 100 mg/kg administered once daily via oral gavage for 4 consecutive days beginning 1 hr after infection measured on day 5 post infection relative to control; format: functional; how it was run: as §2
[13] = tested on: Plasmodium berghei; experiment: Antimalarial activity against Plasmodium berghei infected in Swiss Webster mouse assessed as mouse survival rate at 33 mg/kg administered once daily via oral gavage for 4 consecutive days beginning 1 hr after infection measured on day 12 post infection relative to control; format: functional; how it was run: as §1
[14] = Metabolic stability in rat hepatocytes at 22 uM after 44 hrs; format: ADME, cell-based, Hepatocyte
[15] = tested on: Plasmodium berghei; experiment: Antimalarial activity against Plasmodium berghei infected in Swiss Webster mouse assessed as mouse survival rate at 33 mg/kg administered once daily via oral gavage for 4 consecutive days beginning 1 hr after infection measured on day 9 post infection relative to control; format: functional; how it was run: as §1
[16] = tested on: Plasmodium berghei; experiment: Antimalarial activity against Plasmodium berghei infected in Swiss Webster mouse assessed as mouse survival rate at 33 mg/kg administered once daily via oral gavage for 4 consecutive days beginning 1 hr after infection measured on day 6 post infection relative to control; format: functional; how it was run: as §1
[17] = tested on: Plasmodium berghei; experiment: Antimalarial activity against Plasmodium berghei infected in Swiss Webster mouse assessed as mouse survival rate at 100 mg/kg administered once daily via oral gavage for 4 consecutive days beginning 1 hr after infection measured on day 7 post infection relative to control; format: functional; how it was run: as §2
[18] = tested on: Plasmodium berghei; experiment: Antimalarial activity against Plasmodium berghei infected in Swiss Webster mouse assessed as mouse survival rate at 11 mg/kg administered once daily via oral gavage for 4 consecutive days beginning 1 hr after infection measured on day 6 post infection relative to control; format: functional; how it was run: as §1
[19] = tested on: Plasmodium berghei; experiment: Antimalarial activity against Plasmodium berghei infected in Swiss Webster mouse assessed as mouse survival rate at 0.1 mg/kg administered once daily via oral gavage for 4 consecutive days beginning 1 hr after infection measured on day 6 post infection relative to control; format: functional; how it was run: as §2
[20] = tested on: Plasmodium berghei; experiment: Antimalarial activity against Plasmodium berghei infected in Swiss Webster mouse assessed as mouse survival rate at 100 mg/kg administered once daily via oral gavage for 4 consecutive days beginning 1 hr after infection measured on day 6 post infection relative to control; format: functional; how it was run: as §2
[21] = tested on: Plasmodium berghei; experiment: Antimalarial activity against Plasmodium berghei infected in Swiss Webster mouse assessed as mouse survival rate at 100 mg/kg administered once daily via oral gavage for 4 consecutive days beginning 1 hr after infection measured on day 15 post infection relative to control; format: functional; how it was run: as §2
[22] = tested on: Plasmodium berghei; experiment: Antimalarial activity against Plasmodium berghei infected in Swiss Webster mouse assessed as mouse survival rate at 100 mg/kg administered once daily via oral gavage for 4 consecutive days beginning 1 hr after infection measured on day 13 post infection relative to control; format: functional; how it was run: as §2
[23] = tested on: Plasmodium berghei; experiment: Antimalarial activity against Plasmodium berghei infected in Swiss Webster mouse assessed as mouse survival rate administered once daily via oral gavage for 4 consecutive days beginning 1 hr after infection measured on day 4 post infection; format: functional; how it was run: as §2
[24] = tested on: Plasmodium berghei; experiment: Antimalarial activity against Plasmodium berghei infected in Swiss Webster mouse assessed as mouse survival rate at 1.2 mg/kg administered once daily via oral gavage for 4 consecutive days beginning 1 hr after infection measured on day 5 post infection relative to control; format: functional; how it was run: as §2
[25] = tested on: Plasmodium berghei; experiment: Antimalarial activity against Plasmodium berghei infected in Swiss Webster mouse assessed as mouse survival rate at 1.2 mg/kg administered once daily via oral gavage for 4 consecutive days beginning 1 hr after infection measured on day 7 post infection relative to control; format: functional; how it was run: as §2
[26] = Cmax in CD1 mouse plasma at 5 mg/kg, po via gavage by HPLC/MS analysis; format: ADME, organism-based; set-up: dose 5 mg/kg, route oral
How it was run: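 Female CD-1 mice, male SD rats and beagle dogs received 5 mg/kg either iv or by oral gavage. Vehicle was PEG 300/propylene glycol/water (55/25/20, pH 6). Blood was sampled and drug measured by HPLC-MS/MS.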

[27] = Oral bioavailability in CD1 mouse at 5 mg/kg by HPLC/MS analysis; format: ADME, organism-based; details: in vivo
How it was run: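 Female CD-1 mice, male SD rats or beagle dogs given 5 mg/kg by iv injection or oral gavage. Formulation was PEG300/propylene glycol/water 55/25/20, pH 6. Blood samples analysed by HPLC–MS/MS; parameters include AUC0-inf extrapolated to infinity and terminal half-life.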

Row | SMILES | survival at 11 mg/kg [1] | survival at 11 mg/kg [2] | survival at 100 mg/kg [3] | survival at 3.7 mg/kg [4] | survival at 0.4 mg/kg [5] | survival at 33 mg/kg [6] | survival at 0.1 mg/kg [8] | survival at 33 mg/kg [9] | survival at 11 mg/kg [10] | survival at 33 mg/kg [11] | survival at 100 mg/kg [12] | survival at 33 mg/kg [13] | Stability [14] | survival at 33 mg/kg [15] | survival at 33 mg/kg [16] | survival at 100 mg/kg [17] | survival at 11 mg/kg [18] | survival at 0.1 mg/kg [19] | survival at 100 mg/kg [20] | survival at 100 mg/kg [21] | other results
1 | Cc1c(Oc2cnc(C(=O)N3CC(O)(C(C)C)C3)cn2)ccc2c1B(O)OC2 | 60% | 100% | 100% | 100% | 100% | 100% | 100% | 100% | 100% | 100% | 100% | 100% | Stable | 100% | 100% | 100% | 100% | 100% | 100% | 100% | survival at 200 mg/kg [7]: 100%; survival at 100 mg/kg [22]: 100%; ED90 [23]: 4.5 mg/kg
2 | CCCC1(O)CN(C(=O)c2cnc(Oc3ccc4c(c3C)B(O)OC4)cn2)C1 | 80% | 100% | 100% | 100% | 100% | 100% | 100% | 100% | 100% | 100% | 100% | 100% | Stable | 100% | 100% | 100% | 100% | 100% | 100% | 80% | survival at 200 mg/kg [7]: 100%; survival at 1.2 mg/kg [24]: 100%; survival at 1.2 mg/kg [25]: 0%; survival at 100 mg/kg [22]: 100%; ED90 [23]: 3.3 mg/kg
3 | Cc1c(Oc2cnc(C(=O)N3CC(C)(O)C3)cn2)ccc2c1B(O)OC2 | 100% | 100% | 100% | 100% | 100% | 100% | 100% | 100% | 100% | 100% | 100% | 100% | Stable | 100% | 100% | 100% | 100% | 100% | 100% | 60% | Cmax [26]: 3900 ng/mL; survival at 1.2 mg/kg [24]: 100%; survival at 1.2 mg/kg [25]: 0%; survival at 100 mg/kg [22]: 100%; bioavailability [27]: 101%; ED90 [23]: 1.9 to 1.92 mg/kg
4 | Cc1c(Oc2cnc(C(=O)N3CC(O)(C(F)(F)F)C3)cn2)ccc2c1B(O)OC2 | 100% | 100% | 100% | 100% | 100% | 100% | 100% | 100% | 100% | 50% | 100% | 50% | Stable | 100% | 100% | 100% | 100% | 100% | 100% | 100% | survival at 100 mg/kg [22]: 100%; ED90 [23]: 5.7 mg/kg
